TDP2 absorb: blocks human TDP2 phosphodiesterase activity; O95551; recombinant TDP2, T5PNP hydrolysis, p-nitrophenol absorbance 415 nm; inhibition, % at 12.8 µM; 370,000 tested, 0.34% active; AID 720702;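 active = inhibition above the mean of all tested compounds plus 3 SD, set per campaign, cut at about 25% in these data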;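 note: 0% = DMSO with enzyme and 100% = buffer with substrate but no TDP2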
Target sequence (O95551 whole entry, looked up): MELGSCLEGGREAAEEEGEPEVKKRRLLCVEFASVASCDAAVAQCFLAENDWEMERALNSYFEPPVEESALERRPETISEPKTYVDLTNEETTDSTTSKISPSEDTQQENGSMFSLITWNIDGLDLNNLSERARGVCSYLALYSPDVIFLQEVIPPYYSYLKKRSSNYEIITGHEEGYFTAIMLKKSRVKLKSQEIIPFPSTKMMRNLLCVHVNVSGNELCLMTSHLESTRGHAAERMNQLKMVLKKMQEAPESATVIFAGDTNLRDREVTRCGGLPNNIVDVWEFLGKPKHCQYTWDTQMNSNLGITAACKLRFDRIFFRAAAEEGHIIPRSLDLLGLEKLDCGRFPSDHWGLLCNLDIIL
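Material: recombinant human TDP2; quantity: TDP2 enzyme at 120 nM final; medium: Tris-HCl pH 7.5 with MgCl2; compound: single concentration, 12.8 µM nominal, with 1% DMSO; incubation: 2 h enzyme incubation at 37 °C; signal: epi absorbance; measure: percent inhibition; benchmarks: high control without enzyme, low control DMSO plus TDP2; repeats: singlicate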
Casp6 inh: inhibitors of human caspase-6; inhibition, % at 12.5 µM; AID 686996; purified caspase-6, Z-VEID-R110 cleavage fluorescence; 350,000 tested, 0.53% active; P55212;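 active = mean inhibition across replicates at least about 35%, with every replicate also reaching that limit, limit read from the data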;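 note: 0% = median of neutral control wells and 100% = no fluorescence left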
NSD2 HMT inh: blocks human histone methyltransferase NSD2. O96028. NSD2 peptide methylation, AlphaScreen, 120 min. inhibition, % at 12.5 µM. 310,000 tested, 0.54% active; in the data active = inhibition above about 50%
UHRF1 MBD2 ctr: UHRF1 methyl-DNA binding inhibition. Q96T88. inhibition, % at 4.4 µM. 370,000 tested, 0.75% active. AID 687016. UHRF1 binding to methylated oligo, TR-FRET; in the data active = inhibition above about 21%;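 note: UHRF1 SRA domain binding a hemimethylated CpG hairpin DNA probe; 0% = median of test compound wells and 100% = reference inhibitor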
LEDGF integ inh: blocks HIV-1 LEDGF/p75-dependent DNA integration; 370,000 tested, 0.64% active; TR-FRET IN-LEDGF/p75 DNA integration, Eu/Cy5; inhibition, % at 3.7 µM;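 active = inhibition above the screen-wide mean plus 3 SD, cut at about 13% in these data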;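 note: signal is the Cy5 over europium emission ratio at 671 and 618 nm; 0% = plate median of compound wells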
MBD2 inh: blocks human MBD2 binding to methylated DNA; Q9UBB5; TR-FRET, MBD2 binding to methylated oligonucleotide; inhibition, % at 4.4 µM; 370,000 tested, 0.31% active; in the data active = inhibition above about 13%
AlphaScreen art: counter-screen for NSD2 inhibitors: AlphaScreen artifacts; AID 1053174; AC35, µM (highest dose often 10 µM), without a hit: at the highest dose activity change, negative = signal loss; AlphaScreen artifact counterscreen, preloaded methylated H4 peptide; shares compounds with NSD2 HMT inh; 1,500 tested, 9.4% active; call rule not given here
An asterisk follows results filed as active; . = no result given. Compounds with a hit are over-represented: about 1.8% of the library has one in this group of screens.

SMILES | TDP2 absorb | Casp6 inh | NSD2 HMT inh | UHRF1 MBD2 ctr | LEDGF integ inh | MBD2 inh | AlphaScreen art
CSC1=NSC2=NC(=O)/C(=C/c3coc4ccccc4c3=O)C(=N)N12 | -8 | 16 | 75* | -8 | 3 | 1 | 0%
COc1ccc(C2CC(c3ccc(Cl)cc3)=NN2C(C)=O)cc1 (stereo not drawn) | -11 | 5 | 54* | 5 | -6 | 2 | -4%
CN(C)CCCNC(=O)C[C@@H]1CC[C@@H]2[C@@H](COc3ccc(NC(=O)c4ccc5c(c4)OCO5)cc3C(=O)N2C)O1 | . | -27 | . | . | . | . | .
c1ccc2c(c1)OCCOCCOc1ccccc1OCCOCCO2 | 0 | 1 | -4 | 0 | 0 | 2 | .
CC1CCCCC12NC(=O)N(CC(=O)NC(=O)NCc1ccco1)C2=O (stereo not drawn) | 13 | . | 121* | -1 | 0 | 0 | 5%
O=C(c1ccccn1)N1CC(=O)N2[C@H](CO)[C@@H](c3ccc(-c4cccc(F)c4)cc3)[C@H]2C1 | . | 1 | . | . | . | . | .
Cc1cc2ccccn2c1C(=S)NC(=O)c1ccccc1 | -8 | 3 | 55* | -17 | 6 | -14 | 10µM*
CO[C@@H]1CN(C)C(=O)c2cc(NC(=O)C3CC3)ccc2OC[C@H](C)N(Cc2nccs2)C[C@@H]1C | . | 3 | . | . | . | . | .
CN(C1=C(NC(=O)c2ccccc2)C(=O)c2ccccc2C1=O)C1CCS(=O)(=O)C1 (stereo not drawn) | 33* | 78* | 109* | -10 | 11 | -12 | -3%
CN1/C(=C\C(=O)COC(=O)c2ccc(O)c(O)c2)C(C)(C)c2ccccc21 | -2 | 30 | 56* | 3 | -4 | -5 | -10%
CC1C/C(=C\c2cccnc2)C(=O)/C(=C/c2cccnc2)C1 (stereo not drawn) | -1 | . | 58* | -1 | 6 | -2 | -8%
Nc1ccc2c(O)cc(S(=O)(=O)O)cc2c1 | 22 | 77* | 80* | 21* | 40* | 4 | -21%
Cc1ccc2nc(-c3ccc(O)c(O)c3)cn2c1 | 3 | 38* | 55* | 1 | 23* | -2 | -11%
COC(=O)C1CCN(C2=C(NS(=O)(=O)c3ccc(Cl)cc3)C(=O)c3ccccc3C2=O)CC1 | 5 | 9 | 62* | -7 | 5 | -10 | 7.8µM*
COc1ccc2c(c1)C(=O)N(c1ccccc1OC)C(=O)C2 | 0 | 22 | 3 | 2 | -4 | 0 | .
CC1CCCCC1NC(=O)COC(=O)c1ccc2c(=O)n3c(nc2c1)CCC3 (stereo not drawn) | -5 | 0 | 117* | 2 | -3 | 3 | -1%
COc1ccc(C)cc1NC(=O)CCNC(=O)Cn1cnc2ccccc2c1=O | -14 | -1 | 90* | 2 | 2 | 0 | -1%
Cc1nn(CC(=O)Nc2ccc3c(c2)nc(CCN2CCCCC2)n3C)c(=O)c2ccccc12 | -5 | -9 | -4 | 0 | 3 | 2 | .
CCCCCn1c(=O)[nH]c2cc(C(=O)N3CCN(c4ccc(C(C)=O)cc4)CC3)ccc2c1=O | 5 | 1 | -1 | 1 | -5 | 4 | .
COc1cccc(C2c3c(oc4ccccc4c3=O)C(=O)N2CCCN(C)C)c1OC (stereo not drawn) | 2 | . | 60* | 2 | 4 | -5 | 0%
COc1ccccc1C(=O)NNC(=O)Cc1ccccc1 | -22 | 0 | 55* | 4 | -1 | -2 | 2%
CC(C)c1ccc(S(=O)(=O)N2CCN(CC(=O)Nc3ccc(Cl)cc3F)CC2)cc1 | 13 | -3 | 120* | 0 | -3 | -4 | -5%
CS(=O)(=O)Nc1ccc2c(c1)[C@@H]1C[C@@H](CC(=O)NC3CCCC3)O[C@@H](CO)[C@@H]1O2 | . | -1 | . | . | . | . | .
CO[C@@H]1CN(C)C(=O)c2ccc(NC(=O)Nc3ccc(F)cc3)cc2OC[C@@H](C)N(C(=O)c2cnccn2)C[C@H]1C | . | -3 | . | . | . | . | .
COc1ccc2c(c1)Cc1sc(NC(=O)c3cccs3)nc1-2 | 16 | . | 78* | -9 | 1 | -5 | -2%
